In PubChem BioAssay:
Results filed as inconclusive are left out.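 How the source made its calls, unless noted: active means inhibition over a set limit, the all-compound mean plus 3 SD, in both replicate runs; inconclusive means over that limit in just one replicate run; inactive means at or under that limit in both runs.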

Key:
[1] = S. cerevisiae growth inhibition in permissive medium (OD615), pilot counter-assay for S. cerevisiae lifespan shortening project, permissive growth control (AID 705;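 active means growth inhibition above 25% in both replicates, a cutoff set 3 SD above the mean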); conditions: OD615, 24 h, at 10 µM, hits give high values
Procedure, shortened: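 System: Engineered DeaD yeast | Buffer or medium: SC raffinose/galactose permissive medium | Incubation: Cells pre-grown 4 h, then 24 h compound exposure, 30 °C humidified | Measured by: Absorbance (optical density) at 615 nm | Read-out: Reduction in yeast growth (OD615)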

[2] = S. cerevisiae growth inhibition in restrictive medium, OD615, pilot screen, restrictive growth control, yeast lifespan reduction project (AID 706;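 active means growth inhibition above a set limit, 3 SD over mean compound inhibition, in both replicates, cut at about 43% in these data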;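 further: modified DeaD lifespan yeast strain shifted to restrictive glucose medium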); conditions: OD615, 48 h, at 10 µM, hits give high values
Procedure, shortened: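 Material: modified S. cerevisiae; Medium: glucose-based CSMM-D restrictive medium; Compound dosing: one concentration, 10 µM final, 0.25% DMSO; Incubation: 48 h compound exposure at 30 °C; Measured by: OD615.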

[3] = doxorubicin toxicity protection in MRP-1 cells – H69AR cells, CellTiter-Glo, duplicate, MRP-1 activator project, pilot screen (AID 807;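 active means viability increase at or above a cutoff of the median across tested compounds plus 3 SD, cut at about 8.5% in these data, passing the limit was not always enough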;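 further: compound pretreatment 18-22 h then 72 h combined with doxorubicin; 0% = doxorubicin alone and 100% = vehicle without doxorubicin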); conditions: H69AR viability with doxorubicin, CellTiter-Glo luminescence; at 10 µM; hits give high values
[4] = viability of HCT116 without oncogenic beta-catenin – human colon tumor cells, pilot screen (AID 823;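 active means cell viability at or below a set limit in both duplicate runs, the limit being the all-compound median minus 4 SD, cut at about 23% in these data, passing the limit was not always enough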;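 further: 0% = wells killed by 20 µM Hyamine and 100% = untreated DMSO cell wells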); conditions: HCT116 beta-catenin knockout viability, CellTiter-Glo, 60 h; at 10 µM; hits give low values
[5] = viability of PTEN-null HCT116 cells – cell-based, HCT116 clonal line, CellTiter-Glo, pilot screen (AID 824;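 active means viability at or below 27.92% in each of two runs, the all-compound median minus 4 SD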;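 further: 0% = 20 µM Hyamine control and 100% = vehicle cell control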); conditions: HCT116 PTEN-deleted viability, 60 h, at 10 µM, hits give low values
[6] = RAM pathway blockade in budding yeast – dse1pr::URA3 reporter, 5-FOA selection, pilot screen (AID 869);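 further: 0% = DMSO wells with no growth and 100% = 10 µM 1-NA-PP1 with full growth; RAM network block rescues cells from 5-FOA so hits raise OD615 growth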; conditions: S. cerevisiae dse1pr::URA3 5-FOA growth, OD615, 2 d; at 10 µM; hits give high values; strain carries analog-sensitive mutant Cbk1 kinase
[7] = RAM signaling pathway blockade in yeast – S. cerevisiae, Pdr1DBD-CYC8 efflux-inhibited sensitized strain, primary screen (AID 1298;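 active means RAM network inhibition above 8.4% in each of two replicates, 3 SD over the compound average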;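 further: 0% = DMSO untreated cells without growth and 100% = 10 µM 1-NA-PP1 full growth; higher means more yeast growth rescued from 5-FOA killing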); conditions: S. cerevisiae cbk1-as DSE1-URA3 strain, 5-FOA growth OD615, 2 d; at 50 µM; hits give high values

Cn1c(=O)c2nc(-c3ccc(Cl)cc3Cl)oc2c2ccccc21
inactive: growth inhibition [1] -12.5% | growth inhibition [2] -0.105% | viability increase [3] -3.1% | viability [4] 81.1% | viability [5] 77.6% | inhibition [6] 2.31% | RAM network inhibition [7] 3.74%

C=CCNc1nc2c(c(=O)n(C)c(=O)n2C)n1CC(=C)C
inactive: growth inhibition [1] -1.17% | growth inhibition [2] 2.97% | viability increase [3] -0.38% | viability [4] 91.2% | viability [5] 91.8% | inhibition [6] -0.15% | RAM network inhibition [7] 1.58%

CC1(C)CC(=O)N(CC(=O)N2CCN(c3ncccn3)CC2)c2ccccc2S1(=O)=O
inactive: growth inhibition [1] -6.82% | growth inhibition [2] -9.5% | viability increase [3] 0.27% | viability [4] 102% | viability [5] 91.8% | inhibition [6] 0.48% | RAM network inhibition [7] -0.32%

Cc1cc(C)n(-c2ncc(-c3ccccc3)nn2)n1
inactive: growth inhibition [1] -2.83% | growth inhibition [2] 29.2% | viability increase [3] -0.89% | viability [4] 105% | viability [5] 105% | inhibition [6] 0.43% | RAM network inhibition [7] 2.61%

CCOC(=O)C1=C2N(C)c3ccccc3N2CCC1=O
inactive: growth inhibition [1] 8.71% | growth inhibition [2] 4.85% | viability increase [3] -3.21% | viability [4] 97.5% | viability [5] 93.8% | inhibition [6] 1.9% | RAM network inhibition [7] -0.41%

Cc1cccc(CN2CCN(CC(=O)NCc3ccc(F)cc3)C2=O)c1
inactive: growth inhibition [1] -2.2% | growth inhibition [2] -1.6% | viability increase [3] 0.82% | viability [4] 104% | viability [5] 104% | inhibition [6] 0.03% | RAM network inhibition [7] 3.27%

COc1ccccc1-c1cc(C2CC2)nc(N)c1C#N
inactive: growth inhibition [1] -20.8% | growth inhibition [2] -19.3% | viability increase [3] -3.86% | viability [4] 94.7% | viability [5] 94.2% | inhibition [6] -0.08% | RAM network inhibition [7] 3.76%

CC(C)=CC1C(C(=O)Nc2ccc(Br)cn2)C1(C)C (stereo not drawn)
inactive: growth inhibition [1] -14.6% | growth inhibition [2] -19.1% | viability increase [3] -0.01% | viability [4] 60.7% | viability [5] 63.2% | inhibition [6] 3.15% | RAM network inhibition [7] 4.66%

O=C(CC1c2ccccc2Oc2ccccc21)N1CCN(c2ccccn2)CC1
inactive: growth inhibition [1] -16.3% | growth inhibition [2] -10.3% | viability increase [3] -3.24% | viability [4] 71.6% | viability [5] 70.5% | inhibition [6] 1.08% | RAM network inhibition [7] 4.78%

COC(=O)c1c(NC(=O)CSc2nnnn2-c2ccccc2)sc2c1CCC(C)C2 (stereo not drawn)
inactive: growth inhibition [1] -21.3% | growth inhibition [2] -21.2% | viability increase [3] -1.07% | viability [4] 84.4% | viability [5] 78.3% | inhibition [6] 2.46% | RAM network inhibition [7] 10.1%

Cc1ccccc1-c1nc(CS(=O)CC(=O)NCCN2CCOCC2)c(C)o1 (stereo not drawn)
inactive: growth inhibition [1] 0.43% | growth inhibition [2] 1.41% | viability increase [3] -1.4% | viability [4] 101% | viability [5] 91.2% | inhibition [6] 1.11% | RAM network inhibition [7] 9.97%

COC(=O)C1(C)NC(=O)c2ccccc2N1 (stereo not drawn)
inactive: growth inhibition [1] -6.57% | growth inhibition [2] -7.71% | viability increase [3] -0.86% | viability [4] 102% | viability [5] 99.2% | inhibition [6] 0.47% | RAM network inhibition [7] 5.23%

CCCc1cc(C(=O)Nc2sc3c(c2C(=O)OCC)CCCC3)no1
inactive: growth inhibition [1] -19% | growth inhibition [2] -10.2% | viability increase [3] 1.82% | viability [4] 104% | viability [5] 99.5% | inhibition [6] 3.09% | RAM network inhibition [7] 3.28%

COc1ccc(OC)c(NC(=O)c2ccc(NC(C)=O)cc2)c1
inactive: growth inhibition [1] -22.5% | growth inhibition [2] -12.5% | viability increase [3] 0.76% | viability [4] 109% | viability [5] 101% | inhibition [6] 1.2% | RAM network inhibition [7] 5.24%

COc1ccc(-c2noc(Cc3cccs3)n2)cc1
inactive: growth inhibition [1] 0.04% | growth inhibition [2] 3.45% | viability increase [3] -2.47% | viability [4] 102% | viability [5] 93.3% | inhibition [6] 2.76% | RAM network inhibition [7] 4.89%

COc1ccc(OCCSc2nnc(-c3ccccc3)n2N)cc1
inactive: growth inhibition [1] -2.49% | growth inhibition [2] -12.7% | viability increase [3] 0.25% | viability [4] 89.8% | viability [5] 92.5% | inhibition [6] 1.27% | RAM network inhibition [7] 5.07%

CCCNC(=O)CS(=O)Cc1nc(-c2ccccc2C)oc1C (stereo not drawn)
inactive: growth inhibition [1] -14.3% | growth inhibition [2] -5.72% | viability increase [3] 0.85% | viability [4] 94.2% | viability [5] 96.9% | inhibition [6] -0.325% | RAM network inhibition [7] 6.48%

CCn1cc(Cl)c(C(=O)Nc2nc3ccccc3n2CCN2CCCCC2)n1
inactive: growth inhibition [1] -5% | growth inhibition [2] 13.4% | viability increase [3] -4.57% | viability [4] 88.8% | viability [5] 92.2% | inhibition [6] 0.905% | RAM network inhibition [7] 2.98%

O=C(c1ccc(Cn2c(=O)[nH]c3ccccc3c2=O)cc1)N1CCN(c2ccccn2)CC1
inactive: growth inhibition [1] -11.8% | growth inhibition [2] -8.79% | viability increase [3] -2.12% | viability [4] 93.1% | viability [5] 78.6% | inhibition [6] 0.23% | RAM network inhibition [7] 8.38%

COc1ccc(Cl)cc1C(=O)N(Cc1nc(-c2cccc(C)c2)no1)C(C)C
inactive: growth inhibition [1] -18.4% | growth inhibition [2] -10.7% | viability increase [3] 0.87% | viability [4] 58.8% | viability [5] 57.6% | inhibition [6] 2.31% | RAM network inhibition [7] 8.49%

Cc1ccc(C(=O)c2cc3c(cc2N)OCCO3)cc1
inactive: growth inhibition [1] -11.6% | growth inhibition [2] -21.8% | viability increase [3] -3.61% | viability [4] 91.2% | viability [5] 89.2% | inhibition [6] 0.27% | RAM network inhibition [7] 3.36%

CN(C)C(=O)N1CCC(C(=O)NCc2ccc(F)cc2)CC1
inactive: growth inhibition [1] 4.29% | growth inhibition [2] 9.94% | viability increase [3] -1.51% | viability [4] 104% | viability [5] 94.7% | inhibition [6] 0.865% | RAM network inhibition [7] 5.08%

O=S(=O)(c1ccccc1)N1CCN(C2CCN(Cc3ccccc3)CC2)CC1
inactive: growth inhibition [1] -10.8% | growth inhibition [2] -0.305% | viability increase [3] -1.86% | viability [4] 90.3% | viability [5] 94.4% | inhibition [6] 0.155% | RAM network inhibition [7] 2.72%

Cc1coc2c(C)c3oc(=O)c4c(c3cc12)CCCC4
inactive: growth inhibition [1] -10.3% | growth inhibition [2] -13.6% | viability increase [3] -5.04% | viability [4] 81.3% | viability [5] 59% | inhibition [6] 2.46% | RAM network inhibition [7] 5.02%
